Measured values pooled from the literature.
Each line is one published result; the experiments were not run side by side.
Target: Inhibitor of nuclear factor kappa-B kinase subunit alpha (CHUK, Homo sapiens, UniProt O15111)
Residues used in one study (O15111 1-745): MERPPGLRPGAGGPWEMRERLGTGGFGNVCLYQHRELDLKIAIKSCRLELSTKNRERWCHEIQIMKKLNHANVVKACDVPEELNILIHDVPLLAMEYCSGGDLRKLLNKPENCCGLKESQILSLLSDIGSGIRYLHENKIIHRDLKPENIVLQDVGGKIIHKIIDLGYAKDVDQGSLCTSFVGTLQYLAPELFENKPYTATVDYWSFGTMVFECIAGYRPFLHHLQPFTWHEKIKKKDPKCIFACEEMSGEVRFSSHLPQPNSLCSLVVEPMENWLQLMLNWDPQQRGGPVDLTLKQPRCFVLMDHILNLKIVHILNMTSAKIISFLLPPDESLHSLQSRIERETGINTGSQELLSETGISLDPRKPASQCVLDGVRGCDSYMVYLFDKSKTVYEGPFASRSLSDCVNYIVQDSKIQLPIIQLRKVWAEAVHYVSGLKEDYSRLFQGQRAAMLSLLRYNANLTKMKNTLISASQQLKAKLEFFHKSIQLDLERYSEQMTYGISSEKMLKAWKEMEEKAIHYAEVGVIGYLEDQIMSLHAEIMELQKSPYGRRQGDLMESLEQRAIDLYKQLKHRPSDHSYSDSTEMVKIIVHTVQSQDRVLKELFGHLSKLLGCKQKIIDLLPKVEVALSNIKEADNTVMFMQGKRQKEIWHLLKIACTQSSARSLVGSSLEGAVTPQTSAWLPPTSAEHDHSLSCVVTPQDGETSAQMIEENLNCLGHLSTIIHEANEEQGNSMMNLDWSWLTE

SMILES	observed	method	tested at	remaining binding [%]
C[C@@H]1CN(c2ccc3ncc(-c4ccc5[nH]nc(C6CC6)c5c4)n3n2)C[C@H](C)O1	binding	competition with immobilised ligand	0.5 µM	85
FC(F)(F)Oc1cccc(-c2cnc3ccc(-c4ccncc4)nn23)c1	cell-free assay	competition with immobilised ligand	5 µM	39
CC1CCCN1c1nccc(-c2cnn3ncccc23)n1 (stereo not shown)	binding	–	1 µM	86
c1cncc(-c2cccc(Nc3nccc(NC4CCCCC4)n3)c2)c1	binding	competition with immobilised ligand	10 µM	87
O=C(Nc1cnc(Oc2ccc(F)cc2)nc1)N1CCc2ncccc2[C@@H]1c1ccc(F)cc1	cell-free assay	competition with immobilised ligand	1 µM	100
O=C(c1ccc(Nc2ncc(Cl)c(-c3ccc(Cl)s3)n2)cc1)N1CCC(N2CCCC2)CC1	binding	competition with immobilised ligand	1 µM	2.9
C=CC(=O)N1CCC(C(=O)NCC(=O)N2CCN(c3nc(-c4cnc(N)nc4C(F)F)nc(N4CCOCC4)n3)CC2)CC1	binding	competition with immobilised ligand	1 µM	71
CCCOc1ccc([C@@H]2[C@@H](C(=O)O)[C@H](c3ccc4c(c3)OCO4)CN2CC(=O)Nc2c(CC)cccc2CC)cc1	cell-free assay	competition with immobilised ligand	1 µM	86
COc1cnc(Nc2cccc(S(N)(=O)=O)c2)nc1N1CCN(c2ccccc2)CC1	binding	competition with immobilised ligand	1 µM	89
CN(CCCC(F)(F)F)c1nccc(-c2cnn3ncccc23)n1	binding	–	1 µM	99
O=C(Nc1c[nH]nc1C(=O)NC1CCNCC1)c1cc(F)cc(F)c1	binding	competition with immobilised ligand	1 µM	100
C[C@H]1CCN(c2nccc(-c3cnn4ncccc34)n2)C1	binding	–	1 µM	62
C[C@@H](c1ccc(-n2cnc3c(N)ncnc32)cc1)N1CCc2nn(C)c(Cc3ccccc3)c2C1=O	binding	competition with immobilised ligand	0.1 µM	80
O=C(NC[C@@H]1[C@H]2CN(C(=O)OCc3cc(C(F)(F)F)cc(C(F)(F)F)c3)C[C@@H]12)c1ccc2[nH]nnc2c1	cell-free assay	competition with immobilised ligand	1 µM	100
O=C(c1ccc(Nc2nccc(-c3cc4ccccc4s3)n2)cc1)N1CCC(N2CCCC2)CC1	binding	competition with immobilised ligand	1 µM	0.2
CCC(=O)N[C@H]1CC[C@@H](C(=O)N(C)c2ccc(-c3nc4ccccc4o3)cc2)C1	cell-free assay	competition with immobilised ligand	1 µM	100
Nc1ncc2c(n1)-c1c([nH]c3ccc(C#CC4CC4)cc13)CCCC2	binding	competition with immobilised ligand	1 µM	98
Cc1cnn2ncc(-c3ccnc(N(C)C)n3)c2c1	binding	–	1 µM	69
O=C(NCCCN1CCOCC1)c1ccc(Nc2nccc(-c3cc4ccccc4s3)n2)cc1	binding	competition with immobilised ligand	1 µM	12
O=C(NS(=O)(=O)c1ccc(NCC2CCOCC2)c([N+](=O)[O-])c1)c1ccc(N2CCN(Cc3ccc(C(F)(F)F)cc3-c3ccc(Cl)cc3)CC2)cc1Oc1cnc2[nH]ccc2c1	cell-free assay	competition with immobilised ligand	1 µM	81
CN(C)c1nccc(-c2cnc3ncccn23)n1	binding	–	1 µM	71
Nc1c(C(=O)NCc2ccc(C(=O)NCCCC3CCCCC3)cc2)cnn1-c1ccccc1	cell-free assay	competition with immobilised ligand	0.1 µM	100
CN(C)c1nccc(-c2cnn3ncccc23)n1	binding	–	1 µM	81
COc1cc(-c2cn(C3CCc4ccccc4N(CC(F)(F)F)C3=O)nn2)ccc1-n1ccc(C)n1 (stereo not shown)	cell-free assay	competition with immobilised ligand	1 µM	98
N[C@H]1CCN(c2nccc(-c3cnn4ncccc34)n2)C1	binding	–	1 µM	82
